# Published values collected from several papers.
# AVPR2: Vasopressin V2 receptor (AVPR2, Homo sapiens, UniProt P30518)
# Palmitoyl-protein thioesterase 1: Palmitoyl-protein thioesterase 1 (Homo sapiens, UniProt P50897)
# APC: Adenomatous polyposis coli protein (APC, Homo sapiens, UniProt P25054)
# HTR1E: 5-hydroxytryptamine receptor 1E (HTR1E, Homo sapiens, UniProt P28566)
# CSNK1A1/CRBN: Cereblon/Casein kinase I alpha (CSNK1A1/CRBN, Homo sapiens, UniProt P48729+Q96SW2)
Compound,target,read-out,mode,technique,endpoint,result
CC1=NN(/C(=N\c2ccccc2C)Nc2nnc(C)s2)C(c2ccc(C)cc2)S1 (stereo not drawn),AVPR2,cAMP,positive allosteric modulator,,EC50,20.8 µM
CN(C)c1ncnc2c1ncn2[C@@H]1O[C@H](CO)[C@@H](O)[C@H]1O,"Adenosine receptor A3 (ADORA3, Homo sapiens, UniProt P0DMS8, L264A)",G protein activation,agonist,,EC50,4 µM
CC1=NN(/C(=N/c2nnc(C)s2)Nc2ccc(C)c(C)c2)C(c2cccnc2)S1 (stereo not drawn),AVPR2,cAMP,positive allosteric modulator,,EC50,> 50 µM
[H]/N=C(\N/C(=N/[H])Nc1ccc(Cl)cc1)NC(C)C,Palmitoyl-protein thioesterase 1,binding,,MST,Kd,0.808 µM
Cc1cc(C(=O)N[C@@H](CCC(=O)O)C(=O)N[C@@H](Cc2ccc3ccccc3c2)C(=O)N[C@@H](CC(C)C)C(=O)NC2CC2c2ccccc2)ccn1 (stereo partly drawn),APC,ligand displacement,,FP,IC50,40.7 µM
CC1=NN(/C(=N/c2nnc(C)s2)Nc2ccc(C)c(C)c2)C(c2cc(F)c(F)c(F)c2)S1 (stereo not drawn),AVPR2,cAMP,positive allosteric modulator,,EC50,> 50 µM
CN(C)CCCN1c2ccccc2Sc2ccc(Cl)cc21,HTR1E,G protein activation,agonist,BRET,EC50,2.08 µM
CSc1nccc(C(=O)N[C@@H](CCC(=O)O)C(=O)N[C@@H](Cc2ccc3ccccc3c2)C(=O)N[C@@H](CC(C)C)C(=O)NC2CC2c2ccccc2)n1 (stereo partly drawn),APC,binding,,SPR,Kd,0.62 µM
C=C[C@H]1C[N@@]2CC[C@H]1C[C@H]2[C@H](O)c1ccnc2ccc(OC)cc12,Palmitoyl-protein thioesterase 1,binding,,MST,Kd,0.256 µM
CN1Cc2c(N)cccc2C(=O)N1C1CCC(=O)NC1=O (stereo not drawn),CSNK1A1/CRBN,protein level,degrader,luciferase,DC50,> 10 µM
CC(C)=CCNc1ncnc2c1ncn2[C@@H]1O[C@H](CO)[C@@H](O)[C@H]1O,"Adenosine receptor A3 (ADORA3, Homo sapiens, UniProt P0DMS8, I253Q)",G protein activation,agonist,,EC50,0.08 µM
CC1=NN(/C(=N\c2ccc(Br)cc2)Nc2nnc(C)s2)C(c2ccc(C)cc2)S1 (stereo not drawn),AVPR2,cAMP,positive allosteric modulator,,EC50,17.6 µM
CN1CCN(Cc2ccc(CNc3cccc4c3CN(C)N(C3CCC(=O)NC3=O)C4=O)cc2)CC1 (stereo not drawn),CSNK1A1/CRBN,protein level,degrader,luciferase,DC50,0.092 µM
CSc1cccc(C(=O)N[C@@H](CCC(=O)O)C(=O)N[C@@H](Cc2ccc3ccccc3c2)C(=O)N[C@@H](CC(C)C)C(=O)NC2CC2c2ccccc2)c1 (stereo partly drawn),APC,ligand displacement,,FP,IC50,52.5 µM
C=CCN1C[C@H](C(=O)N(CCCN(C)C)C(=O)NCC)C[C@@H]2c3cccc4[nH]cc(c34)C[C@H]21,HTR1E,G protein activation,agonist,BRET,EC50,1.72 µM
C#Cc1cccc(C(=O)N[C@@H](CCC(=O)O)C(=O)N[C@@H](Cc2ccc3ccccc3c2)C(=O)N[C@@H](CC(C)C)C(=O)NC2CC2c2ccccc2)c1 (stereo partly drawn),APC,ligand displacement,,FP,IC50,24 µM
N#C[C@@]12C[C@@H]1[C@@H](n1cnc3c(N[C@@H](C4CCC4)C4CC4)nc(I)nc31)[C@H](O)[C@@H]2O,"Adenosine receptor A3 (ADORA3, Homo sapiens, UniProt P0DMS8)",ligand displacement,,radioligand,Ki,> 1 µM
CCc1cccc(C(=O)N[C@@H](CCC(=O)O)C(=O)N[C@@H](Cc2ccc3ccccc3c2)C(=O)N[C@@H](CC(C)C)C(=O)NC2CC2c2ccccc2)c1 (stereo partly drawn),APC,ligand displacement,,FP,IC50,25.1 µM
CN1CCc2cc(Cl)c(O)cc2[C@@H](c2ccccc2)C1,HTR1E,G protein activation,agonist,BRET,EC50,3.9 µM
Nc1nnc(-c2ccccc2O)cc1N1CCN(Cc2ccc(OCCOCCNc3cccc4c3C(=O)N(C3CCC(=O)NC3=O)C4=O)c(F)c2)CC1 (stereo not drawn),"SWI/SNF-related matrix-associated actin-dependent regulator of chromatin subfamily A member 2 (SMARCA2, Homo sapiens, UniProt P51531)",protein level,degrader,western blot,DC50,0.064 µM
CCCNC(=O)NS(=O)(=O)c1ccc(Cl)cc1,Palmitoyl-protein thioesterase 1,binding,,MST,Kd,0.201 µM
CC1=NN(/C(=N/c2nnc(C)s2)Nc2ccc(C)c(C)c2)C(c2ccc(C(C)(C)C)cc2)S1 (stereo not drawn),AVPR2,cAMP,positive allosteric modulator,,EC50,> 50 µM
CSc1ncc(Br)c(C(=O)N[C@@H](CCC(=O)O)C(=O)N[C@@H](Cc2ccc3ccccc3c2)C(=O)N[C@@H](CC(C)C)C(=O)N[C@@H]2C[C@H]2c2ccccc2)n1,APC,binding,,SPR,Kd,0.23 µM
CCc1ccc(/N=C(/Nc2nnc(C)s2)N2N=C(C)SC2c2ccc(C)cc2)cc1 (stereo not drawn),AVPR2,cAMP,positive allosteric modulator,,EC50,15.8 µM
CN1CCN2c3ccccc3Cc3ccccc3C2C1 (stereo not drawn),HTR1E,G protein activation,agonist,BRET,EC50,0.123 µM
CC(C)C[C@H](NC(=O)[C@H](Cc1ccc2ccccc2c1)NC(=O)[C@H](CCC(=O)O)NC(=O)c1ccncn1)C(=O)NC1CC1c1ccccc1 (stereo partly drawn),APC,binding,,SPR,Kd,2.3 µM
CCCCCCCC/C=C\CCCCCCCC(=O)O,"Myoglobin (MB, Homo sapiens, UniProt P02144, K46M)",binding,,absorbance,Kd,13.1 µM
Cc1nc2n(c(=O)c1CCN1CCC(c3noc4cc(F)ccc34)CC1)CCCC2O (stereo not drawn),"RNA cytidine acetyltransferase (Homo sapiens, UniProt Q9H0A0)",binding,,ITC,Kd,12.8 µM
CC1=NN(/C(=N/c2nnc(C)s2)Nc2ccc(C)c(C)c2)C(c2ccc(F)cc2)S1 (stereo not drawn),AVPR2,cAMP,positive allosteric modulator,,EC50,> 50 µM
CN1CCC(=C2c3ccccc3C=Cc3ccccc32)CC1,HTR1E,G protein activation,agonist,BRET,EC50,2.04 µM
CC(C)C[C@H](NC(=O)[C@H](CC1CC1)NC(=O)[C@H](CCC(=O)O)NC(=O)c1ccncn1)C(=O)NC1CC1c1ccccc1 (stereo partly drawn),APC,binding,,SPR,Kd,32 µM
CC1=NN(/C(=N/c2nnc(C)s2)Nc2ccc(C)c(C)c2)C(c2ccsc2)S1 (stereo not drawn),AVPR2,cAMP,positive allosteric modulator,,EC50,> 50 µM
COc1ccc(CC2NCCc3c2[nH]c2ccc(C)cc32)c(Cl)c1OC (stereo not drawn),HTR1E,G protein activation,agonist,BRET,EC50,2.43 µM
